This is an account of results in ChEMBL document CHEMBL3124762, “De-novo designed library of benzoylureas as inhibitors of BCL-XL: synthesis, structural and biochemical characterization” (J Med Chem, 2014).

Assay [1] can be described thus: Inhibition of binding of biotinylated mouse BIM BH3-26mer peptide to GST-tagged mouse BCL-Xl delta C25 mutant by AlphaScreen/[…] assay. Summed up:
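Bead-based AlphaScreen competition: compounds titrated by serial dilution from 150 µM against GST-BCL-XL ΔC25 (0.6 nM final) and biotinylated BIM BH3 26-mer (5.0 nM final). Anti-GST acceptor and streptavidin donor beads at 15 µg/mL each. Protein/acceptor and peptide/donor pairs pre-incubated 30 min. Compound plus protein complex 30 min, then peptide complex 4 h at room temperature. 1% DMSO final. IC50 from at least two separate experiments.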

Assay [2] in a line: Inhibition of binding of wild type mBIMBH3 peptide to human/mouse chimeric MCL1 by surface plasmon resonance competition experiment. Summed up: (§1)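 Solution competition SPR: recombinant pro-survival protein (10 nM) incubated 2 h with compound (25–0.024 µM) in HEPES 10 mM, 150 mM NaCl, 3.4 mM EDTA, 0.005% Tween 20, pH 7.4. Mixture then injected over CM5 chip bearing immobilized wild-type mBIMBH3 26-mer, with inert mutant mBIMBH3 surface as reference. IC50 is the mean of three independent experiments ± SEM.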

The target in assay [3] is Bcl-2-like protein 2 (Homo sapiens, UniProt Q92843, A128E/C29S). The experiment in a line: Inhibition of binding of wild type mBIMBH3 peptide to human Bcl-W delta C29 (C29S/A128E) mutant by surface plasmon resonance competition experiment. Summed up: as §1
Bcl-2-like protein 2, sequence (Q92843 2-193 C29S/A128E limits assumed): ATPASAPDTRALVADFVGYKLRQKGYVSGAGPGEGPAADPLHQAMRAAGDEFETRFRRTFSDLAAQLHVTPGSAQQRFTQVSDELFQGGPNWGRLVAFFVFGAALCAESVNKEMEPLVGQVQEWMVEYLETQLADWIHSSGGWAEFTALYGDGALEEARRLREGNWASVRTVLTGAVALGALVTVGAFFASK
Assay [4] can be described thus: Inhibition of binding of wild type mBIMBH3 peptide to human Bcl-2 delta C22 mutant by surface plasmon resonance competition experiment. Summed up:
as §1

Assay [5] can be described thus: Inhibition of binding of wild type mBIMBH3 peptide to human Bcl-XL delta C24 mutant by surface plasmon resonance competition experiment. Summed up: as §1
Assay [6] addresses T1, Bcl-2-like protein 1 (Homo sapiens, UniProt Q07817). The assay can be described thus: Direct binding affinity to Bcl-XL (unknown origin) pre-saturated with 26-mer-wt-Bim assessed as dissociation constant measured for 120 secs by surface plasmon resonance. Summed up: (§2)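 Biacore S51 direct binding. GST-BCL-XL captured on an amine-coupled anti-GST antibody surface (about 1200 RU), in phosphate buffer pH 7.4 with 150 mM NaCl, 1 mM EDTA, 0.03% Tween 20 and 5% DMSO. Each cycle, 30 nM wt-BIM 26-mer pre-blocks the groove on the reference spot. Double referencing, 4–6% DMSO solvent correction, 1:1 fit with mass transport; Kd = kd/ka.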

The target in assay [7] is T1, Bcl-2-like protein 1. The experiment in a line: Direct binding affinity to free Bcl-XL (unknown origin) assessed as […] measured for 60 secs by surface plasmon resonance. An outline of the steps: as §2
The target in assay [8] is Bcl-2-related protein A1 (Mus musculus) (UniProt Q07440). The assay can be described thus: Inhibition of binding of wild type mBIMBH3 peptide to mouse Bcl-2-related protein A1 by surface plasmon resonance competition experiment.
Bcl-2-related protein A1 (Mus musculus), sequence (Q07440 whole entry, looked up): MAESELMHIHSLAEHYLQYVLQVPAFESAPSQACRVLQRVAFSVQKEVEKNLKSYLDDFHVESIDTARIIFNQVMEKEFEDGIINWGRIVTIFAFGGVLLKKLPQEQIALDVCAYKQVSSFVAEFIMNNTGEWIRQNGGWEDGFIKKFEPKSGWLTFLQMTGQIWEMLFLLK

T1 sequence (Q07817 whole entry): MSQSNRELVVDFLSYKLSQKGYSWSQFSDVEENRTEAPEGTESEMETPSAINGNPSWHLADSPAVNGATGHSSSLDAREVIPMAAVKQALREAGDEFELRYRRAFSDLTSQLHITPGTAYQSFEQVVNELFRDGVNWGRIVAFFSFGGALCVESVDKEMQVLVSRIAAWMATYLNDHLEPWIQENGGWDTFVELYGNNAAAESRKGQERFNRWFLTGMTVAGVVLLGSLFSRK

Take `CCCN(C(=O)N[C@@H](CSCC(C)C)C(=O)O)C(=O)c1cccc(C#Cc2ccccc2)c1`: the IC50 in assay [1] was 15 µM. For the compound `CCCN(C(=O)N[C@@H](CSCCCc1ccccc1)C(=O)O)C(=O)c1cccc(C#Cc2ccccc2)c1`, the IC50 in assay [1] was determined as 73 µM. For `CCCN(C(=O)N[C@@H](CSCc1ccccc1-c1ccccc1)C(=O)O)C(=O)c1cccc(C#Cc2ccccc2)c1`, the IC50 in assay [1] was found to be 146 µM.

The compound `CCCN(C(=O)N[C@@H](CSCCc1ccccc1)C(=O)O)C(=O)c1cccc(C#Cc2ccccc2)c1` registered an IC50 in assay [1] of 21 µM.

Regarding `CCCN(C(=O)N[C@@H](CSc1ccccc1)C(=O)O)C(=O)c1cccc(C#Cc2ccccc2)c1`, the IC50 in assay [1] turned out to be 25 µM. The IC50 values of the last two compounds are within 1.5-fold of each other. In the case of `CCCN(C(=O)N[C@@H](CSCc1ccc(OC)cc1)C(=O)O)C(=O)c1cccc(C#Cc2ccccc2)c1`, the IC50 in assay [1] was found to be 21 µM. This IC50 and that of the compound before are within 1.5-fold of each other. Still for that read-out and setting: next, `CCCN(C(=O)N[C@@H](CSCC(C)C)C(=O)O)C(=O)c1cccc(C#Cc2cccc(F)c2)c1`: 69 µM; `CCCN(C(=O)N[C@@H](CSCC(C)C)C(=O)O)C(=O)c1cccc(C#Cc2ccc(F)cc2)c1`: 9 µM.

As for `CCCN(C(=O)N[C@@H](CSCC(C)C)C(=O)O)C(=O)c1cccc(C#Cc2ccccc2C)c1`, the IC50 in assay [1] came to 57 µM. Against the preceding compound, the IC50 is about 6.3-fold higher. Same read-out and setting: then `CCCN(C(=O)N[C@@H](CSCC(C)C)C(=O)O)C(=O)c1cccc(C#Cc2cccc(C)c2)c1`, with 51 µM. Same read-out and setting: next, `CCCN(C(=O)N[C@@H](CSCC(C)C)C(=O)O)C(=O)c1cccc(C#Cc2ccc(C)cc2)c1`: 50 µM; `CCCN(C(=O)N[C@@H](CSCC(C)C)C(=O)O)C(=O)c1cccc(C#Cc2ccc(Oc3ccccc3)cc2)c1`: more than 150 µM.

Turning to `CCCN(C(=O)N[C@@H](CSCC(C)C)C(=O)O)C(=O)c1cccc(C#Cc2ccc(C(C)(C)C)cc2)c1`, the IC50 in assay [1] was more than 150 µM. Take `CCCN(C(=O)N[C@@H](CSCC(C)C)C(=O)O)C(=O)c1cccc(C#Cc2ccncc2)c1`: the IC50 in assay [1] is more than 150 µM. On the same count and under the same terms, next, `CCCN(C(=O)N[C@@H](CSCC(C)C)C(=O)O)C(=O)c1cccc(C#Cc2cccnc2)c1`: more than 150 µM.

Compound `CCCN(C(=O)N[C@@H](CSCC(C)C)C(=O)O)C(=O)c1cccc(C#Cc2ccccc2F)c1` came in with an IC50 in assay [1] of 39 µM. As to `CCCN(C(=O)N[C@@H](CSCC(C)C)C(=O)O)C(=O)c1cccc(C#Cc2ccc(F)cc2F)c1`, the IC50 in assay [2] is more than 25 µM; in assay [3] it was more than 25 µM; in assay [4], more than 25 µM; in assay [5] it was 4.4 µM; in assay [1], 22 µM; in assay [8], more than 25 µM. For the same compound, the Kd in assay [6] was found to be 2.1 µM; in assay [7] it was 4.9 µM. Regarding `CCCN(C(=O)N[C@@H](CSCc1ccc(Br)cc1)C(=O)O)C(=O)c1cccc(C#Cc2ccc(F)cc2F)c1`, the results for the Kd in assay [6] and in assay [7] were 4 µM and 6.9 µM, respectively. Besides, the IC50 in assay [1] stood at 13 µM.

`CCCN(C(=O)N[C@@H](Cc1c[nH]c2ccccc12)C(=O)O)C(=O)c1cccc(-c2ccccc2)c1` gave an IC50 in assay [1] of 108 µM. Still for that read-out and setting: then `CCCN(C(=O)NCCSCc1ccccc1)C(=O)c1cccc(-c2ccccc2)c1`, with more than 150 µM; and `CCCN(C(=O)N[C@@H](CSCc1ccccc1)C(=O)OC)C(=O)c1cccc(-c2ccccc2)c1`, with more than 150 µM. `CCCN(C(=O)N[C@@H](CSCc1ccccc1)C(N)=O)C(=O)c1cccc(-c2ccccc2)c1` registered an IC50 in assay [1] of more than 150 µM. `CCCN(C(=O)N[C@@H](CSCc1ccccc1)C(=O)O)C(=O)c1cccc(-c2ccc(F)cc2)c1` registered an IC50 in assay [1] of 125 µM. Still for that read-out and setting: then `CCCN(C(=O)N[C@@H](CSCc1ccccc1)C(=O)O)C(=O)c1cccc(-c2ccc(C)cc2)c1`, with 77 µM; and `CCCN(C(=O)N[C@@H](CSCc1ccccc1)C(=O)O)C(=O)c1cccc(-c2ccccc2Cl)c1`, with 102 µM.

`CCCN(C(=O)N[C@@H](CSCc1ccccc1)C(=O)O)C(=O)c1cccc(-c2ccc(OC)cc2)c1`: in assay [1], the IC50 is more than 150 µM.

In turn, `CCCN(C(=O)N[C@@H](CSCc1ccccc1)C(=O)O)C(=O)c1cccc(-c2ccc(Cl)cc2)c1` displayed an IC50 in assay [1] of 86 µM. On the same count and under the same terms, next, `CCCN(C(=O)N[C@@H](CSCc1ccccc1)C(=O)O)C(=O)c1cccc(-c2ccc(Cl)c(Cl)c2)c1`: 78 µM; `CCCN(C(=O)N[C@@H](CSCc1ccccc1)C(=O)O)C(=O)c1cccc(-c2cccc3ccccc23)c1`: 62 µM. On the same count and under the same terms, then `CCCN(C(=O)N[C@@H](CSCc1ccccc1)C(=O)O)C(=O)c1cccc(-c2ccc3ccccc3c2)c1`, with 63 µM; and `CCCN(C(=O)N[C@@H](CSCc1ccccc1)C(=O)O)C(=O)c1cccc(Cc2ccccc2)c1`, with more than 150 µM; and `CCCN(C(=O)N[C@@H](CSCc1ccccc1)C(=O)O)C(=O)c1cccc(C#Cc2ccccc2)c1`, with 35 µM. As to `CCCN(C(=O)N[C@@H](CSCc1ccccc1)C(=O)O)C(=O)c1cccc(/C=C/c2ccccc2)c1`, in assay [1], the IC50 came to 141 µM. Same read-out and setting: then `CCCN(C(=O)N[C@@H](CSCc1ccccc1)C(=O)O)C(=O)c1cccc(CCc2ccccc2)c1`, with 55 µM; and `CCCSC[C@H](NC(=O)N(CCC)C(=O)c1cccc(C#Cc2ccccc2)c1)C(=O)O`, with 21 µM; and `CCCN(C(=O)N[C@@H](CSC(C)C)C(=O)O)C(=O)c1cccc(C#Cc2ccccc2)c1`, with 33 µM.

Take `CCCN(C(=O)N[C@@H](CSCC1CCCCC1)C(=O)O)C(=O)c1cccc(C#Cc2ccccc2)c1`: the IC50 in assay [1] is 42 µM.

Turning to `CCN(C(=O)N[C@@H](CSCc1ccccc1)C(=O)O)C(=O)c1cccc(-c2ccccc2)c1`, the IC50 in assay [1] amounted to 128 µM. Still for that read-out and setting: then `CCCN(C(=O)N[C@@H](CSCc1ccccc1)C(=O)O)C(=O)c1cccc(-c2ccccc2)c1`, with 109 µM.

On to `CCCCN(C(=O)N[C@@H](CSCc1ccccc1)C(=O)O)C(=O)c1cccc(-c2ccccc2)c1`, for which the IC50 in assay [1] came out at 138 µM.

The compound `CCC(C)N(C(=O)N[C@@H](CSCc1ccccc1)C(=O)O)C(=O)c1cccc(-c2ccccc2)c1` (some centres undefined) displayed a half-maximal inhibitory concentration (IC50) in assay [1] of more than 150 µM. On to `CC(C)N(C(=O)N[C@@H](CSCc1ccccc1)C(=O)O)C(=O)c1cccc(-c2ccccc2)c1`, for which the IC50 in assay [1] is more than 150 µM. Same read-out and setting: then `O=C(O)[C@H](CSCc1ccccc1)NC(=O)N(Cc1ccccc1)C(=O)c1cccc(-c2ccccc2)c1`, with more than 150 µM; and `Cc1ccc(CN(C(=O)N[C@@H](CSCc2ccccc2)C(=O)O)C(=O)c2cccc(-c3ccccc3)c2)cc1`, with more than 150 µM. `CCCN(C(=O)NC)C(=O)c1cccc(-c2ccccc2)c1` yielded an IC50 in assay [1] of more than 150 µM. On the same count and under the same terms, then `CCCN(C(=O)N[C@@H](CC(C)C)C(=O)O)C(=O)c1cccc(-c2ccccc2)c1`, with more than 150 µM. In the case of `CCCN(C(=O)N[C@@H](Cc1ccccc1)C(=O)O)C(=O)c1cccc(-c2ccccc2)c1`, the IC50 in assay [1] is more than 150 µM. Regarding `CCCN(C(=O)N[C@@H](Cc1ccc(O)cc1)C(=O)O)C(=O)c1cccc(-c2ccccc2)c1`, the IC50 in assay [1] was more than 150 µM.

Turning to `CCCN(C(=O)N[C@@H](CCc1ccccc1)C(=O)O)C(=O)c1cccc(-c2ccccc2)c1`, the IC50 in assay [1] was more than 150 µM.

`CCCN(C(=O)N[C@@H](Cc1ccc2ccccc2c1)C(=O)O)C(=O)c1cccc(-c2ccccc2)c1` gave an IC50 in assay [1] of more than 150 µM. On to `O=C(NS(=O)(=O)c1ccc(NCCSc2ccccc2)c([N+](=O)[O-])c1)c1ccc(-c2ccc(F)cc2)cc1`, for which the IC50 is 22 µM in assay [2]; more than 25 µM in assay [3]; 14.7 µM in assay [4]; 0.196 µM in assay [5]; 14.2 µM in assay [8].
